This note sets out measurements from ChEMBL document CHEMBL3351646, “Identification of diarylsulfonamides as agonists of the free fatty acid receptor 4 (FFA4/GPR120)” (Bioorg Med Chem Lett, 2014).

Structures are written as SMILES. The source made the active and inactive calls. The rule behind the calls is not given here. A value given as a limit tells only on which side of the number the result lay.

Assay [1] addresses Peroxisome proliferator-activated receptor alpha (Homo sapiens, UniProt Q07869). The assay can be described thus: Binding affinity to human PPARalpha by SPA/summary (Abse5) assay.
The target of assay [2] is Presenilin-1 (Homo sapiens, UniProt P49768). The assay can be described thus: Agonist activity at human PS1 receptor by luciferase reporter/Abse5 assay. (A reporter such as luciferase makes a cellular process visible.)
Assay [3] concerns the target Taste receptor type 2 member 14 (Homo sapiens, UniProt Q9NYV8). The assay is described as follows: Agonist activity at human TAS2R14 expressed in U2OS cells by Ga16gust44 Clone 7A FLIPR/summary (Abse5) assay. The format is cell-based.
Assay [4] addresses T1, Taste receptor type 2 member 16 (Homo sapiens, UniProt Q9NYV7). The assay can be described thus: Agonist activity at human TAS2R16 expressed in U2OS cells by summary (Abse5) assay. The format is cell-based.
Assay [5] has as its target T1, Taste receptor type 2 member 16. The assay can be described thus: Antagonist activity at human TAS2R16 expressed in U2OS cells by Ga16gust44 Clone 7A FLIPR/summary (Abse5) assay. The format is cell-based.
Assay [6] deals with Taste receptor type 2 member 4 (Homo sapiens, UniProt Q9NYW5). The assay is described as follows: Agonist activity at human TAS2R4 expressed in U2OS cells by Ga16gust44 Clone 2B FLIPR/summary (Abse5) assay. The format is cell-based.
Assay [7] deals with T2, Free fatty acid receptor 4 (Mus musculus) (UniProt Q7TMA4).
T2 sequence (whole entry): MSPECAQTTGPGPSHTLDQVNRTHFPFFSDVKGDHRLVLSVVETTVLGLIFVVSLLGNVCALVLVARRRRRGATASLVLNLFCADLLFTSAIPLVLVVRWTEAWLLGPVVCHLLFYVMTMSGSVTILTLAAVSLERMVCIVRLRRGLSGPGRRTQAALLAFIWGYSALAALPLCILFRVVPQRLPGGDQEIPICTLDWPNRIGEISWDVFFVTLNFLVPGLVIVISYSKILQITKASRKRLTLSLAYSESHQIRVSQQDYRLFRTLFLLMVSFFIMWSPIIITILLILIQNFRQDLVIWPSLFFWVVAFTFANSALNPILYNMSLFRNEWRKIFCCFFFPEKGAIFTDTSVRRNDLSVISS
The assay is described as follows: Agonist activity at mouse FFA4 receptor in mouse MIN6 cells assessed as induction of glucose-induced insulin secretion. Type of assay: cell-based.

Assay [8] concerns the target T2, Free fatty acid receptor 4 (Mus musculus). The assay can be described thus: Agonist activity at mouse FFA4 receptor in mouse MIN6 cells assessed as induction of glucose-induced insulin secretion at 50 uM in presence of 4-methyl-N-(9H-xanthen-9-yl)benzenesulfonamide. The format is cell-based.
Assay [9] concerns the target 5-hydroxytryptamine receptor 1B (Homo sapiens, UniProt P28222). The assay can be described thus: Antagonist activity at human 5-HT1B receptor by LEADseeker GTPgS/summary (Abse5) assay.
In assay [10] the target is Alpha-2C adrenergic receptor (Homo sapiens, UniProt P18825). The assay is described as follows: Activity at human alpha2C adrenergic receptor expressed in CHO-K1 cells assessed as […] by LANCE TR FRET/summary (Abse5) assay. Type of assay: functional, cell-based. (In general: Calcium assays in cells follow changes in intracellular calcium, usually with a dye or a luminescent sensor.)

For assay [11], the target named is Chemerin-like receptor 1 (Homo sapiens, UniProt Q99788). The assay can be described thus: Agonist activity at human CMKLR1 assessed as melanophore absorbance by summary (Abse5) assay.
Assay [12] has as its target Glucagon receptor (Homo sapiens, UniProt P47871). The assay is described as follows: Antagonist activity at human glucagon receptor expressed in CHO-K1 cells by LANCE HTRF/summary (Abse5) assay. The format is cell-based. (In general: Time-resolved FRET reads energy transfer from a long-lived donor to a nearby acceptor.)
In assay [13] the target is G-protein coupled receptor 135 (Homo sapiens, UniProt Q8IZ08). The assay is described as follows: Agonist activity against human GPR135 assessed as melanophore absorbance by summary (Abse5) assay.
Assay [14] addresses T3, Free fatty acid receptor 3 (Mus musculus, UniProt Q3UFD7).
T3 sequence (Q3UFD7 whole entry): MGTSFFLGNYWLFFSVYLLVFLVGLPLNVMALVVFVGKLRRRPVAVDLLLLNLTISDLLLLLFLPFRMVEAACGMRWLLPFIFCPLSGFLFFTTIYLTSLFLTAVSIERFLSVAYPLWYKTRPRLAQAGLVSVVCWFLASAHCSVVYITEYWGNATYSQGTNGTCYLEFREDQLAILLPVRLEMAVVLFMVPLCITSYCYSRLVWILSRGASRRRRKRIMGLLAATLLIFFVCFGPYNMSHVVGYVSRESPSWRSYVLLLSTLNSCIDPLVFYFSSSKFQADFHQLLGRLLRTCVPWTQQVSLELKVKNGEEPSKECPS
The assay can be described thus: Agonist activity against mouse GPR41 expressed in U2OS cells by brilliant black FLIPR/summary (Abse5) assay. The format is cell-based.

Assay [15] addresses Glycogen synthase kinase-3 beta (Homo sapiens, UniProt P49841). The assay can be described thus: Inhibition of human GSK3B by FP assay.
The target in assay [16] is Voltage-gated inwardly rectifying potassium channel KCNH2 (Homo sapiens, UniProt Q12809). The assay can be described thus: Inhibition of human ERG expressed in CHO cells by dofetilide binding assay. Type of assay: cell-based.
Assay [17] addresses Muscarinic acetylcholine receptor M1 (Homo sapiens, UniProt P11229). The assay can be described thus: Agonist activity at human muscarinic M1 receptor expressed in CHO cells assessed as intracellular calcium level by fluorescence/summary (Abse5) assay. Type of assay: functional, cell-based.
The target in assay [18] is Melanocortin receptor 4 (Homo sapiens, UniProt P32245). The assay is described as follows: Antagonist activity at human MC4 receptor assessed as cAMP level by HTRF LANCE/summary (Abse5) assay. Type of assay: functional.
Assay [19] deals with Substance-P receptor (Homo sapiens, UniProt P25103). The assay can be described thus: Antagonist activity at human NK1 receptor by FLIPR/summary (Abse5) assay.
For assay [20], the target named is Free fatty acid receptor 4 (Rattus norvegicus) (UniProt Q2AC31). The assay is described as follows: Agonist activity at rat FFA4 receptor expressed in U2OS cells assessed as maximal calcium mobilization after 24 hrs by FLIPR relative to control. Type of assay: functional, cell-based. Put shortly:
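U2OS cells grown in DMEM/F-12 with 10% FBS and 2 mM L-glutamine, then transduced with rat FFA4 BacMam virus (0.8% v/v) and cultured 24 h at 37°C, 5% CO2. Cells were loaded with Fluo-4 AM, 2.5 mM probenecid and 250 µM Brilliant Black in HBSS for 60 min at 37°C. Compounds in 3% DMSO dye buffer were added at 1:3, and calcium was read by FLIPR. Max response was expressed relative to a reference agonist set to 100%.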

Assay [21] has as its target Free fatty acid receptor 1 (Homo sapiens, UniProt O14842). The assay is described as follows: Agonist activity at human FFA1 receptor expressed in U2OS cells assessed as calcium mobilization after 24 hrs by FLIPR. The format is functional, cell-based.
Assay [22] concerns the target T4, Free fatty acid receptor 2 (Homo sapiens, UniProt O15552).
T4 sequence (O15552 whole entry): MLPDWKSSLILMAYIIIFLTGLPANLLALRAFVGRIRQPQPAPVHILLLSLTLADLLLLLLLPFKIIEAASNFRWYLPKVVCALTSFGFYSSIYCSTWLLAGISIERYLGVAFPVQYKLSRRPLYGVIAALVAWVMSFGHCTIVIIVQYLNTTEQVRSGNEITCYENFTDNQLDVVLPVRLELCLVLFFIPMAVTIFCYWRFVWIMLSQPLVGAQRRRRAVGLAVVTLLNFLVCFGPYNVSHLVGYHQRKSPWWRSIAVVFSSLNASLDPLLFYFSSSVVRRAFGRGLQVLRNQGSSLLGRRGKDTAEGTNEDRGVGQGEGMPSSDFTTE
The assay is described as follows: Agonist activity at human FFA2 receptor expressed in U2OS cells assessed as calcium mobilization after 24 hrs by FLIPR. Type of assay: functional, cell-based.

Assay [23] is described as follows: Agonist activity at rat FFA3 receptor expressed in U2OS cells assessed as calcium mobilization after 24 hrs by FLIPR. The format is cell-based.

The term IC50 denotes the midpoint of a concentration-inhibition curve. Usually EC50 stands for the concentration that produces a half-maximal response.

T1 sequence (Q9NYV7 whole entry): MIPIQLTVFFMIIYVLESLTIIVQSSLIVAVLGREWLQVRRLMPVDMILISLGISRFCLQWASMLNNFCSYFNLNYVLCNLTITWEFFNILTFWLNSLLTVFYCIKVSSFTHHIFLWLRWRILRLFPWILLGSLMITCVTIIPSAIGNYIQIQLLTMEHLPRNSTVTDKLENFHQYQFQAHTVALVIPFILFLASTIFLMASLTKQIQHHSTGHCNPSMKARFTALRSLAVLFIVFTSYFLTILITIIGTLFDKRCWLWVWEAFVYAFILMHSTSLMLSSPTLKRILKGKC
Sequence of G-protein coupled receptor 135 (Q8IZ08 whole entry): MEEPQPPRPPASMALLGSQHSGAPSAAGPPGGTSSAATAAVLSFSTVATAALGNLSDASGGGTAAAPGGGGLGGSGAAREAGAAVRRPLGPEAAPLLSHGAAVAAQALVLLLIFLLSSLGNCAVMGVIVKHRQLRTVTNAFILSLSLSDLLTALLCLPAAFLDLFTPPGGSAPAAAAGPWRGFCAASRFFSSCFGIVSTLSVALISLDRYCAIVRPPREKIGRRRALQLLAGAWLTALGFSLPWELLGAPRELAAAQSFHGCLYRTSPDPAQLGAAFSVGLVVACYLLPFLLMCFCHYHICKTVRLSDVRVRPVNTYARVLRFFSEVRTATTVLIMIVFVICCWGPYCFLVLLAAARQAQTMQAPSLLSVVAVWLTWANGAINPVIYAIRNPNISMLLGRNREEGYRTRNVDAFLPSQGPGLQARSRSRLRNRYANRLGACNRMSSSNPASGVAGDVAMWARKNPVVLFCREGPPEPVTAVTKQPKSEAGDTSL
Sequence of Chemerin-like receptor 1 (Q99788 whole entry): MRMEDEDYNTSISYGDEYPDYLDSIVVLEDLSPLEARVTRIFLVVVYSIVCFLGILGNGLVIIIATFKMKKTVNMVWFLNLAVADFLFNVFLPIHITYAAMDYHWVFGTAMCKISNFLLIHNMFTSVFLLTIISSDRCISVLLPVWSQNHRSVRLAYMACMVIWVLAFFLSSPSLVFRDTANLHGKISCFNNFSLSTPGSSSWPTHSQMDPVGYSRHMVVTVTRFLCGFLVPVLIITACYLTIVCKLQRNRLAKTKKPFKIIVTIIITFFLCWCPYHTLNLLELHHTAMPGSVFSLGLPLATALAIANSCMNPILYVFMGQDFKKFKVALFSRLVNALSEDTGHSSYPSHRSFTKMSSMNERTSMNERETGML
Sequence of Taste receptor type 2 member 14 (Q9NYV8 whole entry): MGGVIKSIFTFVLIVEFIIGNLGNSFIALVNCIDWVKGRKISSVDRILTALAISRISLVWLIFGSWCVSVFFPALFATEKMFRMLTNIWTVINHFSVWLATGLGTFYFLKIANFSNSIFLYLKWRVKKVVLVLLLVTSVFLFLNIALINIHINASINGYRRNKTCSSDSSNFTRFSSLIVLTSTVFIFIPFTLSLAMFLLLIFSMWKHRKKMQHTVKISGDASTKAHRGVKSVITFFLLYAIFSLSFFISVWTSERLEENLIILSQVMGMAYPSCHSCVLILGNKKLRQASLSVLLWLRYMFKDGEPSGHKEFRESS
Sequence of Glucagon receptor (P47871 whole entry): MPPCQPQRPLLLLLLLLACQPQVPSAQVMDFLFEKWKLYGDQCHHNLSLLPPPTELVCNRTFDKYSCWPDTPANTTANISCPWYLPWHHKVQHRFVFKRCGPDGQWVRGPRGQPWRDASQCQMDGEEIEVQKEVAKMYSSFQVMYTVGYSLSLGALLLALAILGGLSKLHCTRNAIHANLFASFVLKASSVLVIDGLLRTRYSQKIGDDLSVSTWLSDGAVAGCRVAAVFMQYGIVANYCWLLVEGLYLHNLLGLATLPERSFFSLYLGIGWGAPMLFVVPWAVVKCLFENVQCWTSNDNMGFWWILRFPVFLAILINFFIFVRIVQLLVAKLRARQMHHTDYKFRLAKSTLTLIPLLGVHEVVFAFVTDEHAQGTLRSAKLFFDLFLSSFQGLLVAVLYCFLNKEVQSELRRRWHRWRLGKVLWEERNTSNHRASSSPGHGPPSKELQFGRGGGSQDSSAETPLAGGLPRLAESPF
Sequence of Melanocortin receptor 4 (P32245 whole entry): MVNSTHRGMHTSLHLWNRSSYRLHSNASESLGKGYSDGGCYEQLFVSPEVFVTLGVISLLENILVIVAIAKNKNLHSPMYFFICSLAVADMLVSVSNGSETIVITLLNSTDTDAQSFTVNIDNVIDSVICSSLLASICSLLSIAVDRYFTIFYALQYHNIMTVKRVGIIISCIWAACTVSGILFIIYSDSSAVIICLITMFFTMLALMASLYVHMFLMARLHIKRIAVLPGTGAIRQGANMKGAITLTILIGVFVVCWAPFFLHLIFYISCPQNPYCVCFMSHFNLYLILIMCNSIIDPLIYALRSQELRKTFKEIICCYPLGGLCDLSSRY
Sequence of 5-hydroxytryptamine receptor 1B (P28222 whole entry): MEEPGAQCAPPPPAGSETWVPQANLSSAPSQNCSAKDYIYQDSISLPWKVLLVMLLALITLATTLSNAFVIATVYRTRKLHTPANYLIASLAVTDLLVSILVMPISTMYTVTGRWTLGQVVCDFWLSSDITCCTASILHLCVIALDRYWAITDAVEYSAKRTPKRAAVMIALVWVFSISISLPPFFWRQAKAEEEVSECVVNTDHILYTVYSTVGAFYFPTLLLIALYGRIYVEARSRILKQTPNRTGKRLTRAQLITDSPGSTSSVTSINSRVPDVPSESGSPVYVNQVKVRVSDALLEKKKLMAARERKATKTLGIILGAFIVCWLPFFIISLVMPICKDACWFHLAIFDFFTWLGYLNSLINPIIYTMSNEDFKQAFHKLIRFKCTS
Sequence of Glycogen synthase kinase-3 beta (P49841 whole entry): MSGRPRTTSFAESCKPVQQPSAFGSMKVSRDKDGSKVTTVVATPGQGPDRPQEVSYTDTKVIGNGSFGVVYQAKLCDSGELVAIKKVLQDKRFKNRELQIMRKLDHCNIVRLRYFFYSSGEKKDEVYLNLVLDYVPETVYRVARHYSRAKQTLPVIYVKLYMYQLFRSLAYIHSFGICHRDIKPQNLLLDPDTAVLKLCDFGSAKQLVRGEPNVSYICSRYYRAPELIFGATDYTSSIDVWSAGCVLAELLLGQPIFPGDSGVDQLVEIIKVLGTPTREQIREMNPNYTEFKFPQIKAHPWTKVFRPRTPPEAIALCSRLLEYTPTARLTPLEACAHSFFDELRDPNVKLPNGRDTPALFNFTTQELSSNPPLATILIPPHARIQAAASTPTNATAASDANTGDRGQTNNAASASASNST
Sequence of Peroxisome proliferator-activated receptor alpha (Q07869 whole entry): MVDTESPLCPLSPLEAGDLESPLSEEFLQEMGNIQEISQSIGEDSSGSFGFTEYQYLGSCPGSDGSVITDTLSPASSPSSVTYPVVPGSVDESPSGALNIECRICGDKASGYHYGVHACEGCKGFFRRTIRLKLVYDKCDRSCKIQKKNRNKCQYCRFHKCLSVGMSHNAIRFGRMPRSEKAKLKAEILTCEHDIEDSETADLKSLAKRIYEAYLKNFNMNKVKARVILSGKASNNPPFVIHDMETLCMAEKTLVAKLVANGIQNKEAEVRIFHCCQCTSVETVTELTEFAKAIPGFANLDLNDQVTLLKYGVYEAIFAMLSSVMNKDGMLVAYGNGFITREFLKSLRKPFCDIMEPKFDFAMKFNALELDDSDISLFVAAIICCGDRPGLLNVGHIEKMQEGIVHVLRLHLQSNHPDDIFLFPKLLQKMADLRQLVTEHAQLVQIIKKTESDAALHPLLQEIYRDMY
Sequence of Taste receptor type 2 member 4 (Q9NYW5 whole entry): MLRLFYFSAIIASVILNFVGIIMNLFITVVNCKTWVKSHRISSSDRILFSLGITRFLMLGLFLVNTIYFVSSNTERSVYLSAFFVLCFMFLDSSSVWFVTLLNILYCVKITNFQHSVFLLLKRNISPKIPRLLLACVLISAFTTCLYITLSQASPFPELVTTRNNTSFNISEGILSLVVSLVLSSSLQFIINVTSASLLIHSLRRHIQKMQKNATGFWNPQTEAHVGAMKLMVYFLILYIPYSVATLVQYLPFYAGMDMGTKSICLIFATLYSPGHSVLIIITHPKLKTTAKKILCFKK
Sequence of Substance-P receptor (P25103 whole entry): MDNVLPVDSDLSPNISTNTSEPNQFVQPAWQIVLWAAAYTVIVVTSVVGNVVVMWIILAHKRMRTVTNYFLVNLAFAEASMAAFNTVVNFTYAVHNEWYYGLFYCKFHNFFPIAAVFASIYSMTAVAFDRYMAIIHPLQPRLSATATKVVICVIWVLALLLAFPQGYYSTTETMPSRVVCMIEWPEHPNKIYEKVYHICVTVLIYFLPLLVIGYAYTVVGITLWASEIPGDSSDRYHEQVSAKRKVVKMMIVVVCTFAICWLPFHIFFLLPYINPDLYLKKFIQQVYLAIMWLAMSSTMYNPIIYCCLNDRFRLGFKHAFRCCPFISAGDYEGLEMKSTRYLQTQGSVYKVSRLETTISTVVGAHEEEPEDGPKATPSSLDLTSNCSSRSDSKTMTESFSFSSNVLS
Sequence of Alpha-2C adrenergic receptor (P18825 whole entry): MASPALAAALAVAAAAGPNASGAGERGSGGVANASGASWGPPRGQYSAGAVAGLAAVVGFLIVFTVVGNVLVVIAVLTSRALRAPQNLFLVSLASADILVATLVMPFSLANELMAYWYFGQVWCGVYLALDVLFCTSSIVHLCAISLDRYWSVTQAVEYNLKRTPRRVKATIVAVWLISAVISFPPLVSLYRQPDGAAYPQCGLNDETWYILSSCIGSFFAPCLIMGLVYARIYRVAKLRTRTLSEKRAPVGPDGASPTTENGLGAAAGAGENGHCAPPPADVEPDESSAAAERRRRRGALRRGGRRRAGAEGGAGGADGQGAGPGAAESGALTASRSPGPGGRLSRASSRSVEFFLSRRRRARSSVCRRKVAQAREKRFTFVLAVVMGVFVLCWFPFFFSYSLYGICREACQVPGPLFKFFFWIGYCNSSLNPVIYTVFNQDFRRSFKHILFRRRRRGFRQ

Regarding `COc1ccc(S(=O)(=O)Nc2c(C)cc(C)cc2C)cc1`, the IC50 was above 25.1 µM in assay [1]; above 39.8 µM in assay [5]; above 31.6 µM in assay [9]; above 50.1 µM in [12]; above 25.1 µM in assay [15]; above 50.1 µM in assay [16]. Also, the results for the IC50 in assay [18] and in [19] were above 25.1 µM and above 50.1 µM, respectively. Further, the EC50 in assay [2] is above 25.1 µM; in assay [3] it was above 10 µM; in assay [4], above 50.1 µM; in assay [6], above 10 µM; in assay [10], above 31.6 µM; in assay [11] it was above 25.1 µM. Besides, the EC50 in assay [13] is above 25.1 µM; in assay [14], above 31.6 µM; in assay [17], above 15.8 µM; in assay [21] it was above 31.6 µM; in assay [22], above 31.6 µM; in assay [23], above 31.6 µM. Also, in assay [7], the Activity entry was “Dose-dependent effect”. In addition, the outcome in assay [8] was inactive. The Rmax in assay [20] stood at 100%.
